Source: PubChem BioAssay
Shown are actives, neighbours in structure and some others; about 4.6% of the full set was active somewhere.
Rtt109 HAT inh: inhibitors of Candida albicans Rtt109/Vps75 histone acetyltransferase; inhibition, % at 34.9 µM; AID 540336; actives 0.16% (n = 330,000); purified Rtt109/Vps75, ThioGlo CoA-SH fluorescence, 4 h;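 active = inhibition of at least 50% in every replicate; inconclusive = best replicate reaches 50% inhibition but some replicates fall short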
ALR H2O2 inh: blocks human ALR sulfhydryl oxidase activity; purified ALR, DTT oxidation, H2O2 HRP-luminol luminescence; inhibition, % (no concentration beside the values); actives 3.8% (n = 290,000); P55789;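 active = mean replicate inhibition above about 79%, with every replicate also reaching it, limit read from the data; inconclusive = only one of the two criteria met; inactive = mean below limit and not every replicate reaching it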
Target sequence (P55789 whole entry, looked up): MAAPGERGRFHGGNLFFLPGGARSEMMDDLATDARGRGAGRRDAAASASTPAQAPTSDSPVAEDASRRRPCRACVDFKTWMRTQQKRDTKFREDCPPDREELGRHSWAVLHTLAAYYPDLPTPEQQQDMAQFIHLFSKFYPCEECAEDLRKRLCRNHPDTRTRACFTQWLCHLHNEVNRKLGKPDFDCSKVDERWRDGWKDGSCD
M18AAP inhibitor: PfM18AAP enzyme inhibition; actives 1.2% (n = 290,000); recombinant PfM18AAP, H-Glu-NHMec fluorogenic cleavage; AID 1822; inhibition, % at 7.35 µM;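 active = inhibition above the campaign mean inhibition over all tested compounds plus 3 SD, cut at about 28% in these data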
UCH37 inh: human UCH37 deubiquitinating enzyme inhibition. inhibition, % (test concentration not listed). Q9Y5K5. actives 0.33% (n = 330,000). AID 588478. purified proteasome/UCH37, Ub-AMC cleavage fluorescence;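 active = mean inhibition over replicate wells above about 20%, limit read from the data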
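System: Proteasome-associated human UCH37 deubiquitinase; Input: 0.15 nM proteasome in added enzyme buffer; Also added: Ub-AMC substrate from 1 µM stock; Incubation: 30 min compound-proteasome preincubation then 25 min substrate reaction, room temperature; Detection: fluorescence, ex 355 nm, em 460 nm; Read-out: % inhibition of Ub-AMC cleavage fluorescence; Benchmarks: no-proteasome and no-compound wells.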
HDAC3 inh: human HDAC3 inhibition; O15379; recombinant HDAC3, fluorogenic peptide/trypsin coupled, fluorescence; inhibition, % at 8.3 µM; actives 0.15% (n = 320,000); AID 2718; in the data active = inhibition above about 26%, passing the limit was not always enough; inconclusive = no clear call, values can overlap the other calls
Target sequence (O15379 whole entry, looked up): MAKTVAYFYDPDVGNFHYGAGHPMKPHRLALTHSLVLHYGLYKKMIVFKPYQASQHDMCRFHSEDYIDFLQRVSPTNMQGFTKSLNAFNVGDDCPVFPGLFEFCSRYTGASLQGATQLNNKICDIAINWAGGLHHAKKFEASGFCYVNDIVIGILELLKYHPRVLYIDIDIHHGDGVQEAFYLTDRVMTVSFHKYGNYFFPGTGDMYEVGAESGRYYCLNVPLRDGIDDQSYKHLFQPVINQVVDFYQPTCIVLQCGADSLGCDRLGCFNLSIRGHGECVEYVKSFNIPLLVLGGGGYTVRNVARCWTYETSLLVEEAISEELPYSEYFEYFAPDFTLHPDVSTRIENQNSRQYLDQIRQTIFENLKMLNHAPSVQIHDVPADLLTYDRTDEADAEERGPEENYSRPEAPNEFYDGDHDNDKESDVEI
FAS-TE inh: blocks the thioesterase domain of human fatty acid synthase; P49327; recombinant FAS-TE, OMFH fluorogenic substrate, fluorescence endpoint; inhibition, % at 15 µM; actives 0.67% (n = 360,000); AID 602261;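 active = compounds whose normalised, plate-corrected inhibition of enzyme fluorescence in the single-dose primary screen is 50% or more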
A number is an active result; 0 = inactive; ? = inconclusive; - = no result shown; ! = a repeat was not active.

SMILES	Rtt109 HAT inh	ALR H2O2 inh	M18AAP inhibitor	UCH37 inh	HDAC3 inh	FAS-TE inh
O=C(O)/C=C/C(=O)Nc1ccc(O)cc1	0	98.1	0	0	?	0
O=C(C[n+]1ccccc1)NN=Cc1ccccc1[N+](=O)[O-]	-	-	-	0	-	-
COc1cc(/C(C)=N/NC(=O)CSc2nc3ccccc3[nH]2)ccc1O	0	99	0	-	0	0
CSCC[C@H](NC(=O)N1CCn2c1nc1ccccc12)C(=O)N1CCCCC1	0	98	0	0	0	0
O=C(O)CNC(=O)CC1S/C(=N/N=C2CSC(=O)N2)NC1=O (centres undefined)	-	-	-	0	-	-
CCCc1ccc(OCc2ccc(C(=O)NN=Cc3cccc([N+](=O)[O-])c3)o2)c(OC)c1	-	-	-	0	-	-
Nc1ccc2nc(-c3ccc(N)c(Cl)c3)[nH]c2c1	0	99	0	0	0	0
CC(=O)c1cn(CC(=O)Nc2ccc(C)cc2)c2ccccc12	0	-	0	20	0	0
Cc1cc(C(F)(F)F)nn1Cc1n[nH]c(=S)n1Cc1ccccc1	0	82	0	0	0	0
O=C(O)c1ccccc1C=Nn1c(C2CCCCC2)n[nH]c1=S	-	-	-	0	-	-
Cc1cc(C)c2c(c1)C(=NNc1ccc(S(N)(=O)=O)cc1[N+](=O)[O-])CCC2	-	-	-	0	-	-
O=C(NCc1ccccn1)c1cc2n(n1)C(C(F)(F)F)CC(c1ccco1)N2 (centres undefined)	0	0	30.6	0	0	0
Cc1nn(-c2ccccc2)c2c1C(c1ccc(O)c(O)c1)N1C(=N2)C(Nc2ccccc2)=Nc2ccccc21 (centres undefined)	0	0	34.2	0	0	0
OCC(CO)(CO)NCC(O)CN1c2ccccc2Sc2ccccc21 (centres undefined)	0	99	0	0	0	0
O=C(O)CCC(=NNC(=O)c1ccccc1Br)c1ccccc1	-	-	-	0	-	-
Cc1occc1C(=O)N1CCCC(Nc2ccc(F)c(F)c2)C1 (centres undefined)	0	0	0	0	0	0
O=C(CSc1cccc[n+]1[O-])c1cc2ccccc2o1	0	93.6	0	0	0	0
CNC(=S)N(CCc1c(C)[nH]c2ccc(Cl)cc12)Cc1cccnc1	0	97	0	0	-	0
Nc1c(N(CCC2=CCCCC2)C(=O)CCCOc2ccccc2)c(=O)[nH]c(=O)n1Cc1ccccc1	0	0	-	0	0	0
CN(C)C(=O)C[n+]1ccc(C=NO)cc1	-	-	-	0	-	-
Cc1cc(-c2ccccc2)nc(NN=Cc2ccccc2F)n1	-	-	-	0	-	-
CCc1cc(C(=O)c2ccccc2)c(N)s1	0	99	0	0	0	0
COc1cccc(C(=NO)C2CC2c2ccc(Cl)cc2)c1 (centres undefined)	-	-	-	0	-	-
Cc1ccc(Cn2ccsc2=NC(=O)CCl)cc1	0	97	0	0	0	0
O=C(NN=Cc1coc2ccccc2c1=O)c1cc2ccccc2o1	-	-	-	0	-	-
SMILES	Rtt109 HAT inh	ALR H2O2 inh	M18AAP inhibitor	UCH37 inh	HDAC3 inh	FAS-TE inh
O=C(NN=Cc1cc([N+](=O)[O-])ccc1O)c1cccc(NC(=O)c2cccc(Cl)c2)c1	-	-	-	0	-	-
COc1cc(/C=N/NC(=O)c2nc(-c3ccccc3)n(-c3ccccc3)n2)ccc1O	0	85.4	0	-	0	0
Cc1ccc(NC(=O)CSc2nc(=O)n(CCCN3CCOCC3)c3c2CCCC3)cc1F	0	97	-	0	0	0
Cc1nc2ccc(N=NC3=C(O)CC(C)(C)CC3=O)cc2s1	0	-	0	0	0	0
CCNC(=O)c1c(NC(C)=O)sc2c1CCCC2	0	0	0	0	0	0
CC(C)c1nc(SCC(=O)N2CCCC2)c2ccccc2n1	0	0	0	0	0	0
Cc1nn(Cc2ccccc2)c(C)c1C=NNC(=O)c1cccnc1	-	-	-	0	-	-
O=C(NCc1ccco1)c1ccc2c(c1)N(Cc1ccccc1)CCS2	0	98	0	0	0	0
CC(=NO)c1ccc2c3ccccc3n(C)c2c1	-	-	-	0	-	-
COc1ccc(C(=O)c2nccc3cc(OC)c(OC)cc23)cc1OC	0	0	-	48	0	0
O=C(NN=Cc1ccccc1)c1ccc(N2CCOCC2)c([N+](=O)[O-])c1	-	-	-	0	-	-
O=C(Cn1cncn1)NN=Cc1cccc2ccccc12	-	-	-	0	-	-
C/C(=N/Nc1ccc([N+](=O)[O-])cc1)c1ccc(C)cc1C	0	98	0	-	-	0
O=C(CN(Cc1ccc(Cl)c(Cl)c1)S(=O)(=O)c1ccccc1)NN=Cc1ccc2c(c1)OCO2	-	-	-	0	-	-
COc1ccc(CCNC(=O)CC(C)=NNC(=O)c2ccc(Cl)cc2Cl)cc1OC	-	-	-	0	-	-
C1CCC(C(CC2CCCCN2)C2CCCCC2)CC1 (centres undefined)	78!	-	0	0	0	0
O=C(NN=Cc1c[nH]c2ccccc12)c1cccc(O)c1	-	-	-	0	-	-
NS(=O)(=O)c1ccc(NN=Cc2ccncc2)cc1	-	-	-	0	-	-
CCOC(=O)C1=C(C)NC(=O)NC1c1ccc(-c2ccc(Cl)cc2)o1 (centres undefined)	0	0	0	0	50	0
NC(=NS(=O)(=O)c1ccccc1)c1cccc([N+](=O)[O-])c1	-	-	-	0	-	-
CCOC(=O)C1=C(O)/C(=C/c2ccc(-c3ccccc3C(=O)O)o2)SC1=Nc1ccc(C)cc1	?	-	-	-	-	0
CC(NC(=O)CCNC(=O)N1CCn2c1nc1ccccc12)c1ccccc1 (centres undefined)	0	97	0	0	0	0
Cc1ccccc1NC(=O)c1ccc2c(c1)N(C)CCS2	0	98	0	0	-	0
Cc1cccc(N/N=C2/COC(C)(C)CC2=O)c1	0	93	0	-	0	0
Oc1nc(Nc2ccc(F)cc2)sc1/C=C1\C=Nc2ccccc21	0	0	0	-	0	0
SMILES	Rtt109 HAT inh	ALR H2O2 inh	M18AAP inhibitor	UCH37 inh	HDAC3 inh	FAS-TE inh
CCOC(=O)c1sc(N2C(=O)C(O)=C(C(=O)c3ccco3)C2c2cccc([N+](=O)[O-])c2)nc1C (centres undefined)	0	91	0	0	0	0
COc1ccccc1C(=O)ON=C1CCCc2c1ccc(OC)c2[N+](=O)[O-]	-	-	-	0	-	-
C/C(=N\NC(=O)CSc1nnc(C)s1)c1ccc(O)cc1	0	99	0	-	0	0
COc1cc(/C=N/Nc2ccc(S(N)(=O)=O)cc2)cc(OC)c1OC	0	92.8	0	-	0	0
C=CCn1c(N)cc(=O)nc1SCC(=O)Nc1ccc(C(=O)OC)cc1	0	99	0	0	0	0
COc1ccc(N2CCN(C(=O)NCc3ccc(OC)c(OC)c3)CC2)cc1	0	88.6	0	0	0	0
COc1ccc(N2C(=O)CCC2=O)cc1	0	0	0	0	0	0
C/C=C/C=NNc1nc(C)cc(=O)[nH]1	-	-	-	0	-	-
